According to ChEMBL document CHEMBL4257531, “The role of aryl-topology in balancing between selective and dual 5-HT7R/5-HT1A actions of 3,5-substituted hydantoins” (Medchemcomm, 2018):
pKi: −log10 of the molar value.

Experiments:
D(2) dopamine receptor = D(2) dopamine receptor (Homo sapiens, UniProt P14416); assay: Displacement of [3H]-raclopride from human D2L receptor expressed in HEK293 cell membranes after 1 hr by microbeta counting method
[1] = biological target: T1, 5-hydroxytryptamine receptor 1A (Homo sapiens, UniProt P08908); assay: Displacement of [3H]-8-OH-DPAT from human 5-HT1A receptor expressed in HEK293 cell membranes after 1 hr by microbeta counting method
T1 sequence (P08908 whole entry): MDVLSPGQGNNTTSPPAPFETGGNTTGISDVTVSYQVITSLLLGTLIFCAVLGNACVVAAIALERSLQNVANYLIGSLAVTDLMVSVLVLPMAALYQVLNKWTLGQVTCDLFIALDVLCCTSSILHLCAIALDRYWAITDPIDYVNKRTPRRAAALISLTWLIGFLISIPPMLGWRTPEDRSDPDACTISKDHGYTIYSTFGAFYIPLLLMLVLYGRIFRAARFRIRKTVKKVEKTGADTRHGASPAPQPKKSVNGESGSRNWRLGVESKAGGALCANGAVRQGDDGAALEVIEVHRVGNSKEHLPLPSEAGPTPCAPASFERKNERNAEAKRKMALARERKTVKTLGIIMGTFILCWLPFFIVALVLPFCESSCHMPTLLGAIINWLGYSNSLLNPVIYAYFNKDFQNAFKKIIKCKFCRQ

[2] = biological target: 5-hydroxytryptamine receptor 7 (Homo sapiens, UniProt P34969); assay: Displacement of [3H]-5-carboxamidotryptamine from human 5-HT7B receptor expressed in HEK293 cell membranes after 1 hr by microbeta counting method
[3] = Drug metabolism in CD-1 mouse liver microsomes after 120 mins by UPLC-MS analysis; assay type: ADME, microsome; conditions: for metabolised at 2 h: CD-1, mouse, liver microsomes, read-out: Drug metabolism
Summary of the method: (§1)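 Mouse liver microsomes with NADPH regeneration system; incubation followed by UPLC-MS with ion fragmentation. Percent substrate remaining read after 120 min; t1/2 and hepatic intrinsic clearance calculated.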

[4] = Metabolic stability in CD-1 mouse liver microsomes assessed as parent compound remaining after 120 mins by UPLC-MS analysis; assay type: ADME, microsome; conditions: 2 h; summary of the method: as §1
[5] = Half life in CD-1 mouse liver microsomes by UPLC-MS analysis; assay type: ADME, microsome; conditions: for t1/2: mouse, microsomes; summary of the method: as §1
[6] = Intrinsic clearance in CD-1 mouse liver microsomes by UPLC-MS analysis; assay type: ADME, microsome; conditions: read-out: CLH; summary of the method: as §1
HepG2 [7] = assay: Cytotoxicity against human HepG2 cells assessed as reduction in cell viability at 100 uM after 72 hrs by MTS assay; assay type: cell-based; conditions: hepg2, 72 h
Summary of the method: (§2)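 Viability by MTS, absorbance at 490 nm, after 72 h exposure at 0.1–100 μM; doxorubicin 1 μM as positive control. HepG2 only: CCCP 10 μM as additional control. Significance versus negative control by one-way ANOVA with Bonferroni test.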

HEK293 [8] = assay: Cytotoxicity against HEK293 cells assessed as reduction in cell viability at 100 uM after 72 hrs by MTS assay; assay type: cell-based; conditions: human, hek293, 72 h; summary of the method: as §2
HepG2 [9] = assay: Cytotoxicity against human HepG2 cells assessed as reduction in cell viability at 0.1 to 10 uM after 72 hrs by MTS assay; assay type: cell-based; conditions: hepg2, 72 h; summary of the method: as §2
HEK293 [10] = assay: Cytotoxicity against HEK293 cells assessed as reduction in cell viability at 0.1 to 10 uM after 72 hrs by MTS assay; assay type: cell-based; conditions: human, hek293, 72 h; summary of the method: as §2
Homo sapiens = organism: Homo sapiens; assay: Selectivity ratio of Ki for 5-HT1A receptor (unknown origin) to Ki for 5-HT7 receptor (unknown origin)
Summary of the method: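 Competition binding on membranes of HEK-293 cells stably expressing human 5-HT1A or 5-HT7b receptors. 5-HT1A used 2.5 nM [3H]-8-OH-DPAT at room temperature; 5-HT7b used 0.8 nM [3H]-5-CT at 37 °C. Both ran 1 h, with 10 μM 5-HT for nonspecific binding. Seven concentrations (10–10–10–4 M) were tested in triplicate, with filtration read-out.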

HepG2 [11] = assay: Cytotoxicity against human HepG2 cells assessed as reduction in cell viability at 1 uM after 72 hrs by MTS assay; assay type: cell-based; conditions: hepg2, 72 h; summary of the method: as §2
HEK293 [12] = assay: Cytotoxicity against HEK293 cells assessed as reduction in cell viability at 1 uM after 72 hrs by MTS assay; assay type: cell-based; conditions: human, hek293, 72 h; summary of the method: as §2
HepG2 [13] = assay: Cytotoxicity against human HepG2 cells assessed as reduction in cell viability at 10 uM after 72 hrs by MTS assay; assay type: cell-based; conditions: hepg2, 72 h
Summary of the method: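 Cells exposed to test compound across 0.1–100 μM (four concentrations) for 72 h. Viability read by MTS assay, absorbance at 490 nm. Positive controls: doxorubicin 1 μM for both lines, plus CCCP 10 μM for HepG2 only. Significance versus negative control assessed by one-way ANOVA with Bonferroni's test.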

HEK293 [14] = assay: Cytotoxicity against HEK293 cells assessed as reduction in cell viability after 72 hrs by MTS assay; conditions: human, hek293, 72 h

Chain of D(2) dopamine receptor (P14416 whole entry): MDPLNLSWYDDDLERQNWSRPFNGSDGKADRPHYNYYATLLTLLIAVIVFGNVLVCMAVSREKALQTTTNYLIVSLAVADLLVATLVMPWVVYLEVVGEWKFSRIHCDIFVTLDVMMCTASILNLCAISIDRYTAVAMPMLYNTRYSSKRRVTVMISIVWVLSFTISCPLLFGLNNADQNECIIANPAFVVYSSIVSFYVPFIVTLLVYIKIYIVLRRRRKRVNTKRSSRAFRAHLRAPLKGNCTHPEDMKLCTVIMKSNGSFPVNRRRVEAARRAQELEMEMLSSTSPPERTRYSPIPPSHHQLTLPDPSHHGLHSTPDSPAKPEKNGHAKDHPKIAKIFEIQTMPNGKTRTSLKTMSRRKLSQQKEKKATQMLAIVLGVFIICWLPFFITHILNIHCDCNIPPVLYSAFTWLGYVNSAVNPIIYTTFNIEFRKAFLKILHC
Chain of 5-hydroxytryptamine receptor 7 (P34969 whole entry): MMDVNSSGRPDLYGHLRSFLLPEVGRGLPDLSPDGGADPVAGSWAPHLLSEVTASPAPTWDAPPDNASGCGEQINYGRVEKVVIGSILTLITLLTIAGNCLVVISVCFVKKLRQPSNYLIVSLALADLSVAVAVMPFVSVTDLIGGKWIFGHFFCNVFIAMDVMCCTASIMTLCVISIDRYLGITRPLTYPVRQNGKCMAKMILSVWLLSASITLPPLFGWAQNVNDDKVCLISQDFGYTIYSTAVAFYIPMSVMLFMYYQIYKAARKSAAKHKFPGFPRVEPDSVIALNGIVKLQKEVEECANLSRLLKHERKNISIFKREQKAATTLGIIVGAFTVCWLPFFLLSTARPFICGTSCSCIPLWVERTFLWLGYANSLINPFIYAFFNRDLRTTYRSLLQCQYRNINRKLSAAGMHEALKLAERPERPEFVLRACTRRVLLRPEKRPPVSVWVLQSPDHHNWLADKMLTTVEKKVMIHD

SMILES	pKi (D(2) dopamine receptor)	pKi [1]	pKi [2]	further results
COc1ccccc1N1CCN(CC(O)CN2C(=O)NC(C)(c3cccc4ccccc34)C2=O)CC1 (configuration not stated)	6.59	6.49	8.30	Drug metabolism ([3]; mouse, microsomes, 2 h): 40%; Stability [4]: 40%; half-life ([5]; CD-1, mouse, liver microsomes): 1.57 h; CLint scaled [6]: 29 mL/min/kg; Activity (HepG2 [7]): Toxic; Activity (HEK293 [8]): Toxic; Activity (HepG2 [9]): Non-Toxic; Activity (HEK293 [10]): Non-Toxic
CC1(c2cccc3ccccc23)NC(=O)N(CC(O)CN2CCN(C(c3ccccc3)c3ccccc3)CC2)C1=O (configuration not stated)	6.56	3.38	6.65	
CC1(c2ccc(F)cc2)NC(=O)N(CC(O)CN2CCN(C(=O)c3ccccc3)CC2)C1=O (configuration not stated)	5.00	5.21	5.44	
CC1(c2ccc(F)cc2)NC(=O)N(CC(O)CN2CCN(Cc3ccccc3)CC2)C1=O (configuration not stated)	4.70	3.42	5.68	
COc1ccccc1N1CCN(CC(O)CN2C(=O)NC(C)(C)C2=O)CC1 (configuration not stated)	5.67	6.31	6.90	
CC1(c2ccc(F)cc2)NC(=O)N(CC(O)CN2CCN(C(c3ccccc3)c3ccccc3)CC2)C1=O (configuration not stated)				Ratio Ki (Homo sapiens): 71; Stability [4]: 20%; t1/2 [5]: 2.625 h; CLint scaled [6]: 17.2 mL/min/kg
CC1(c2ccc3ccccc3c2)NC(=O)N(CC(O)CN2CCN(c3ccccc3C#N)CC2)C1=O (configuration not stated)	6.58	6.89	8.52	
CC1(c2ccc(F)cc2)NC(=O)N(CC(O)CN2CCN(c3cccc4ccccc34)CC2)C1=O (configuration not stated)	6.53	7.72	7.96	metabolised at 2 h [3]: 65 to 70%; Stability [4]: 65%; t1/2 [5]: 0.75 h; CLint scaled [6]: 60.3 mL/min/kg; Activity (HepG2 [7]): Toxic; Activity (HEK293 [8]): Toxic; Activity (HepG2 [9]): Non-Toxic; Activity (HEK293 [10]): Non-Toxic
CC1(c2cccc3ccccc23)NC(=O)N(CC(O)CN2CCN(c3ccccc3C#N)CC2)C1=O (configuration not stated)	6.38	5.91	7.72	
CC1(c2ccc(F)cc2)NC(=O)N(CC(O)CN2CCN(Cc3cccc4ccccc34)CC2)C1=O (configuration not stated)	5.28	5.25	5.66	
CC1(c2ccc(F)cc2)NC(=O)N(CC(O)CN2CCc3ccccc3C2)C1=O (configuration not stated)	5.23	5.81	6.05	
COc1ccccc1N1CCN(CC(O)CN2C(=O)NC(C)(c3ccc4ccccc4c3)C2=O)CC1 (configuration not stated)	6.82	6.89	8.52	metabolised at 2 h [3]: 65 to 70%; Stability [4]: 70%; t1/2 [5]: 1.04 h; CLint scaled [6]: 43.4 mL/min/kg; Activity (HepG2 [7]): Toxic; Activity (HEK293 [8]): Toxic; Activity (HepG2 [9]): Non-Toxic; Activity (HEK293 [10]): Non-Toxic
CC1(c2ccc(F)cc2)NC(=O)N(CC(O)CN2CCC(Oc3ccc(Cl)cc3)CC2)C1=O (configuration not stated)	5.39	4.67	6.76	
COc1cccc2c1C(=O)c1c(O)c3c(c(O)c1C2=O)C[C@@](O)(C(=O)CO)C[C@@H]3O[C@H]1C[C@H](N)[C@H](O)[C@H](C)O1 [DOXORUBICIN]				Activity (HepG2 [11]): Toxic; Activity (HEK293 [12]): Toxic
CC1(C)NC(=O)N(CC(O)CN2CCN(C(c3ccccc3)c3ccccc3)CC2)C1=O (configuration not stated)	5.94	4.82	6.08	
CC1(c2ccc(F)cc2)NC(=O)N(CC(O)CN2CCC(Oc3ccccc3)CC2)C1=O (configuration not stated)	5.36	5.28	6.78	
N#CC(C#N)=NNc1cccc(Cl)c1 [CARBONYL CYANIDE M-CHLOROPHENYLHYDRAZONE]				Activity (HepG2 [13]): Toxic; Activity (HEK293 [14]): Toxic
CC1(C)NC(=O)N(CC(O)CN2CCN(c3ccccc3C#N)CC2)C1=O (configuration not stated)	5.46	5.94	6.68	
